# Hits are enriched below; roughly 0.91% of the tested compounds scored in any of these assays.
# PMI act: activators of human PMI, primary screen, biochemical, fluorescence intensity, near-Km mannose 6-phosphate; AID 1214, 2008; purified human PMI, coupled resazurin fluorescence, 20 min; hits give high values; 1 = vehicle control, 0 substrate-free wells; Mannose-6-phosphate isomerase (Homo sapiens), P34949; 190,000 compounds, 0.005% hits; activation factor at 20 µM;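 active = activation factor of 2 or more at 20 µM, relative to plate controls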
# TbHK1 inh: Trypanosoma brucei hexokinase 1 inhibitors, primary screen, biochemical, G6PDH-coupled NADH absorbance, MLSCN library; recombinant TbHK1, G6PDH-coupled NADH A340; inhibition, % at 10 µM; 220,000 compounds, 0.11% hits; AID 1430, 2008;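 active = inhibition of 50% or more in the single-dose primary screen; inactive = inhibition below 50%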
# PMI act satM6P: human PMI activators, high substrate, primary screen, biochemical, fluorescence intensity, near-saturating mannose 6-phosphate | activation factor at 20 µM | coupled PMI enzyme assay, resazurin fluorescence, 20 min; hits give high values; 1 = untreated enzyme, 0 = substrate-free blank | 190,000 compounds, 0.34% hits | Mannose-6-phosphate isomerase (Homo sapiens), P34949 | AID 1216, 2008;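 active = activation factor of 2 or more at 20 µM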
#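 Test system: Human PMI in coupled enzyme assay | Input: 15 ng/mL PMI | Medium: HEPES-buffered pH 7.4 with magnesium and detergent | Compound: One concentration, 20 µM, in 1% DMSO | Incubation: Enzyme reaction with compound 20 min at room temperature | Detection: Diaphorase-driven resazurin-to-resorufin fluorescence, excitation 544, emission 590 nm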
# p97 inhibitor: inhibitors of human p97 ATPase, primary screen, biochemical. Transitional endoplasmic reticulum ATPase (Homo sapiens), P55072. recombinant p97 ATPase, Kinase-Glo ATP luminescence, 3 h. inhibition, % at 8 µM. 220,000 compounds, 0.42% hits. AID 1481, 2009; in the data active = inhibition above about 15%;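 also: 0% = DMSO vehicle and 100% = wells lacking enzyme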
# Target sequence (P55072 whole entry, looked up): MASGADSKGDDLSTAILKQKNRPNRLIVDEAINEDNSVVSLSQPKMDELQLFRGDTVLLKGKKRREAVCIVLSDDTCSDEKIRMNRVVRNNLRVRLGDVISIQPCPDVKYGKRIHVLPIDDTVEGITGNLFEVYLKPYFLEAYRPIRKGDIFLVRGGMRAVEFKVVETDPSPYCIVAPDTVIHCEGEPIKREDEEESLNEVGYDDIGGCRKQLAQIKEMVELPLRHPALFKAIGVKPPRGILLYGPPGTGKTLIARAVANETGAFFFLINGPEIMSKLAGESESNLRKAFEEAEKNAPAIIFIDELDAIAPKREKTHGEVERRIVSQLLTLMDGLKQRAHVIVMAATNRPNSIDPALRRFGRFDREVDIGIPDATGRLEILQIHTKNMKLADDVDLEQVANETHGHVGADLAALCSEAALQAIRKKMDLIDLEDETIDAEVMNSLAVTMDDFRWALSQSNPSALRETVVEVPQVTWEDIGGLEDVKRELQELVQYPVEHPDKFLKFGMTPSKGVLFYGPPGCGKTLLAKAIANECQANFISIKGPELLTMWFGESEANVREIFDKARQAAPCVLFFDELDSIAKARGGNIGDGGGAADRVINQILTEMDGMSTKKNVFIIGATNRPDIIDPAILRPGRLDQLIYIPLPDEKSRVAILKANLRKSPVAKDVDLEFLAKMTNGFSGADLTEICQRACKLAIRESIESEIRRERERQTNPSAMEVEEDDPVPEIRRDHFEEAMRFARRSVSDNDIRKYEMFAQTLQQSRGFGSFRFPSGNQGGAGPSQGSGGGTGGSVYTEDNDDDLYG
# DTT redox prof: compounds producing H2O2 with reducing agent – biochemical, NIH compound library profiling, artefact control for MLSCN library redox annotation, primary screen. DTT-dependent redox cycling H2O2, phenol red/HRP absorbance; 100% = 100 µM peroxide control, 0% = buffer. activation, % at 10 µM. 200,000 compounds, 0.03% hits;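 active = activation of at least 50% relative to the plate's high and low controls in the primary single-dose screen; inactive = activation below 50%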;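 also: compound incubated with DTT at 0.8 mM final as the reducing agent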
# G6PDH counter: L. mesenteroides G6PDH inhibitors, counter-screen for G6PDH-coupled screening assays, biochemical, Leuconostoc mesenteroides enzyme; glucose-6-phosphate dehydrogenase [Leuconostoc mesenteroides]; Purified L. mesenteroides G6PDH, diaphorase/resazurin coupled fluorescence, 45 min; inhibition, % at 5 µM; 200,000 compounds, 0.12% hits; AID 1020, 2008; in the data active = inhibition above about 50%
# * marks the source's active call; other numbers are inactive results; . = no result given.
SMILES,PMI act,TbHK1 inh,PMI act satM6P,p97 inhibitor,DTT redox prof,G6PDH counter
Cc1ccc(C2=NC(=O)/C(=C/c3cc(O)c(O)c(Br)c3)S2)cc1,0.2,11.5,0.5,31.1*,0.1,3.8
C/C(=N\Nc1ccc(Cl)cc1)c1c(O)cc(C)oc1=O,1.7,-5.0,2.6*,0.0,-0.1,1.5
Cn1c2ccccc2c(=O)n2c(=O)c3ccccc3cc12,0.9,-17.3,0.5,7.3,-0.2,50.7*
COc1ccc(/C(C)=N/Nc2ccc(C(=O)O)cc2)cc1OC,1.8,-45.0,2.5*,3.6,0.1,11.4
COCCN=C1Sc2nc3cc(C)c(C)cc3cc2CN1Cc1cccs1,.,-18.9,.,0.7,.,.
O=C(O)c1cc(N/N=C/c2ccc(OCc3ccccc3)cc2)ccc1Cl,1.7,7.2,2.5*,0.6,-0.8,12.3
COc1cccc(-c2cn3nc(C)c(C)nc3n2)c1,1.6,-14.4,2.1*,-8.6,-0.1,19.7
Cc1cc(O)c(/C=N/Nc2ccccc2)c(=O)o1,1.5,-22.5,2*,-4.7,0.9,14.8
COc1cc(C(=O)NCCOc2ccc(F)cc2)c(Br)c(OC)c1OC,0.9,6.8,0.9,-0.9,-1.1,5.7
CC(=O)c1c(N2CCN(Cc3ccccc3)CC2)nc(=S)n(-c2ccccc2)c1C,1.6,-4.3,2.1*,-3.9,-0.7,-7.2
CNCc1ccccc1Sc1ccc(O)c(O)c1,0.3,18.1,0.3,8.8,45.9,50.5*
N#Cc1cccc(N=Cc2c(O)ccc3ccccc23)c1,0.6,1.8,0.4,6.4,-0.1,62.1*
CCn1c(CNC(=O)Cc2ccc(OC)cc2)nnc1SCC(=O)c1ccccc1,1.7,0.7,2.5*,1.6,0.6,16.7
c1ccc(N/N=C(\Cc2ncc[nH]2)c2ccccc2)cc1,1.5,-7.2,2.3*,1.4,-0.4,4.9
COc1ccc(NC(=O)C2C(c3ccccc3)C2(Cl)Cl)cc1 (stereo not given),.,6.3,.,8.0,.,.
CCO/C=C1/C(=O)N(C(C)=O)c2ccccc21,1.7,1.3,2.6*,3.6,-2.4,3.9
O=C(Oc1ccc(/C=N/Nc2ccccc2)cc1)c1ccccc1,1.5,-4.3,2.3*,3.5,-5.6,0.5
CCc1ccccc1NC(=O)c1cccc(NC(=O)/C=C/c2ccco2)c1,0.9,-20.5,1,1.3,0.3,1.9
CC/C(=C/c1sc2ccc(C)cc2[n+]1CCO)SC,1.8,-16.4,2.5*,-2.3,0.2,12.1
Cc1cc(NC(=O)CSc2nncc(=O)n2N)no1,1.1,-0.7,1.1,-2.4,-8.5,13.7
Cc1ccc(S(=O)(=O)Nc2ccc(Cl)cc2)cc1NC(=O)c1cc2c(s1)CCCC2,0.7,4.5,0.8,2.7,0.0,14.6
CC1(C)Cc2nc(N3CCOCC3)c(C#N)cc2CO1,0.9,-4.2,0.9,-2.6,0.6,6.3
CC(C)(C)C1=CC(=O)C(N2CCOCC2)=CC1=O,0.9,-6.4,0.3,1.3,0.1,54.8*
O=C(O)c1ccc2c(c1)C(=O)N(c1ccccc1-c1ccccc1)C2=O,1.2,-1.4,1.1,-0.1,0.1,9.2
Cc1c(C(c2cccc([N+](=O)[O-])c2O)c2c(C)n(C)n(-c3ccccc3)c2=O)c(=O)n(-c2ccccc2)n1C,1.1,-2.3,1,-2.3,0.6,2.5
Nc1n[nH]c2cc(=O)n(-c3ccc(Cl)cc3)nc12,1.4,-3.5,1.2,2.0,-0.6,8.2
COC(=O)c1ccc(COc2ccc(/C=N/Nc3cccc(C(=O)O)c3)cc2)cc1,.,-3.3,.,2.2,.,.
S=c1[nH]nc(-c2ccccc2)n1/N=C/C=C/c1ccco1,0.9,-44.3,0.9,6.7,0.1,6.9
COCCN=C1Sc2nc3ccc(C)cc3cc2CN1Cc1ccco1,1.6,-19.2,2.1*,1.9,-0.1,1.8
COc1cc(/C=C2\CC/C(=C\c3cc(OC)c(O)c(OC)c3)C2=O)cc(OC)c1O,0.4,-9.9,0.3,19.4*,5.9,56.3*

# Screening data (PubChem BioAssay)
